Test results published in ChEMBL document CHEMBL1139027, “Design and synthesis of potent and subtype-selective PPARalpha agonists” (Bioorg Med Chem Lett, 2006).

Columns and labels:
[1] = molecular target: T1, Peroxisome proliferator-activated receptor alpha (Homo sapiens, UniProt Q07869); assay: Binding affinity to human PPAR alpha
T1 sequence (Q07869 whole entry): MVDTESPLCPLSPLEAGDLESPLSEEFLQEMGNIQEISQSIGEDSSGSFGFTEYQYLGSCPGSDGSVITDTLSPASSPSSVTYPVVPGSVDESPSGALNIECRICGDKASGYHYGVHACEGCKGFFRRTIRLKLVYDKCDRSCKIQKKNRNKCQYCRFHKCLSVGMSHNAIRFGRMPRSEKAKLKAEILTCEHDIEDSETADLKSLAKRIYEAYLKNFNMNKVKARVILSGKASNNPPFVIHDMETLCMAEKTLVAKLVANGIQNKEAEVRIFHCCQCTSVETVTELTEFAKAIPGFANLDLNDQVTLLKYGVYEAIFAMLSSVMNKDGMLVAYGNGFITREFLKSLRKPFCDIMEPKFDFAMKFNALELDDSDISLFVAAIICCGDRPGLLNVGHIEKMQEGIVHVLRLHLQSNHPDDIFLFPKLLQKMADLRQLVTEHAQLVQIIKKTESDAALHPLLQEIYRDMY

[2] = molecular target: T2, Peroxisome proliferator-activated receptor gamma (Homo sapiens, UniProt P37231)
T2 sequence (P37231 whole entry): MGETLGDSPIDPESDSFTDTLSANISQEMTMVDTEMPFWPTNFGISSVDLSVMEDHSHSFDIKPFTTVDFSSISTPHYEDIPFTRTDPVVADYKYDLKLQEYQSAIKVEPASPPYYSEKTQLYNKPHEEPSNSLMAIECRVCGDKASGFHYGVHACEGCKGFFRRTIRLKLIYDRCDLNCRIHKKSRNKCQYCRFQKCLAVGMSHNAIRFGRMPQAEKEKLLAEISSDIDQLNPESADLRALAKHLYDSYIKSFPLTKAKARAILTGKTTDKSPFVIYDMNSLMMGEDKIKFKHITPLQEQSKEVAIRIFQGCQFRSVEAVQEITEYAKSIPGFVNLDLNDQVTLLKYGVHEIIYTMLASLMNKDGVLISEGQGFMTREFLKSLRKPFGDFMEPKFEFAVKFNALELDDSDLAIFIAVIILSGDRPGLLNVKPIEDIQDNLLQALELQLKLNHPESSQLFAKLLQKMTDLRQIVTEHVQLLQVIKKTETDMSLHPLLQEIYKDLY

[3] = molecular target: T3, Peroxisome proliferator-activated receptor delta (Homo sapiens, UniProt Q03181); assay: Binding affinity to human PPAR delta
T3 sequence (Q03181 whole entry): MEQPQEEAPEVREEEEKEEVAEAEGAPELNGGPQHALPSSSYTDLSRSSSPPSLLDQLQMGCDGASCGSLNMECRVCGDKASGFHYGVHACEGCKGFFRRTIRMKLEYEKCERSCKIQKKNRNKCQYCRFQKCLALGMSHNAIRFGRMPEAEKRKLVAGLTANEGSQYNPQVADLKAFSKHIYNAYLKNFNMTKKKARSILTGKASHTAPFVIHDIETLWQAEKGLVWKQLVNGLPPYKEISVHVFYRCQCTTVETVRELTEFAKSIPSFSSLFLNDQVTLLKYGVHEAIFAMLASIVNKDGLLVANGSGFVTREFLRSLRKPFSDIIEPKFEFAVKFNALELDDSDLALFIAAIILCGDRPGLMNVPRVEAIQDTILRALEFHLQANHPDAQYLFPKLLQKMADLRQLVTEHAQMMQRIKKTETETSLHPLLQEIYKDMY

[4] = molecular target: T1, Peroxisome proliferator-activated receptor alpha; assay: Transactivation by human PPAR alpha in COS1 cells; type: functional, cell-based, COS-1
[5] = system: Canis familiaris; assay: Decrease in cholesterol level in Beagle dog at 4 mg/kg, po; type: functional, Canis lupus familiaris; parameters: scale not given: the % may be the effect or the level left
In short: (§1)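 Male beagle dogs (12–18 kg, n = 5) fed cholesterol-free chow ad libitum with free access to water. Compounds were suspended in 0.5% methylcellulose and gavaged daily for 14 days. Serum cholesterol is reported as a mean value, with final-day data compared against vehicle control.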

[6] = molecular target: T2, Peroxisome proliferator-activated receptor gamma; type: functional, cell-based, COS-1
[7] = molecular target: T3, Peroxisome proliferator-activated receptor delta; assay: Transactivation by human PPAR delta in COS1 cells; type: functional, cell-based, COS-1
[8] = system: Syrian golden hamster; assay: Decrease in cholesterol level in Golden Syrian hamster at 100 mg/kg, po; type: functional, Mesocricetus auratus; parameters: scale not given: the % may be the effect or the level left
In short: (§2)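 Male Golden Syrian hamsters (120–150 g, n = 10) on normal rodent chow with free access to water. Sodium salts were given by oral gavage once daily for 9 days in 0.5% methylcellulose vehicle. Serum cholesterol and triglycerides were measured and reported as % change.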

[9] = system: Canis familiaris; assay: Decrease in cholesterol level in Beagle dog at 50 mg/kg, po; type: functional, Canis lupus familiaris; parameters: scale not given: the % may be the effect or the level left; in short: as §1
[10] = system: Syrian golden hamster; assay: Decrease in triglyceride level in Golden Syrian hamster at 100 mg/kg, po; type: functional, Mesocricetus auratus; parameters: scale not given: the % may be the effect or the level left; in short: as §2
[11] = molecular target: Cytochrome P450 2C9 (Homo sapiens, UniProt P11712)
Cytochrome P450 2C9, sequence (P11712 whole entry): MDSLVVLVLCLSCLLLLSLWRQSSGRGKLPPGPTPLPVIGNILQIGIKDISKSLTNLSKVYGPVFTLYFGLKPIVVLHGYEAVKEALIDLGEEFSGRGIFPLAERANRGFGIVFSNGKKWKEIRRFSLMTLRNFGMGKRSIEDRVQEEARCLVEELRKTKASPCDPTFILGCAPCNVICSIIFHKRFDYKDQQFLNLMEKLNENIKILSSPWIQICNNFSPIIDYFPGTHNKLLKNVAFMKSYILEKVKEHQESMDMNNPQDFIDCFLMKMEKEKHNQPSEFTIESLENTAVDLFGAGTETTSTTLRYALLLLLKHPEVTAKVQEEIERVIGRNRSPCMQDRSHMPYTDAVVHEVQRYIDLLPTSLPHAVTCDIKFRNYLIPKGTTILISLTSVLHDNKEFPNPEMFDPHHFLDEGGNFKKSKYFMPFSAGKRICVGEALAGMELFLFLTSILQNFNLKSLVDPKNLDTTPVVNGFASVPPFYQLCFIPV

Row | SMILES | IC50 [1] [nM] | IC50 [2] | EC50 ([4]; read-out: EC50) [nM] | IC50 ([3]; read-out: IC50) [nM] | also measured
1 | CCC1(CC)C=C(C(F)(F)F)c2cc(Cl)c(OCCCOc3ccc(O[C@](C)(CC)C(=O)O)cc3)cc2O1 | 125 | Not Active |  |  | IC50 [3]: Not Active
2 | CCC(C)(C)C(=O)O[C@H]1C[C@@H](C)C=C2C=C[C@H](C)[C@H](CC[C@@H]3C[C@@H](O)CC(=O)O3)[C@H]21 [SIMVASTATIN] |  |  |  |  | Activity [5]: -19%
3 | CCCc1cc(Oc2ccc(F)cc2)ccc1OCCCOc1ccc(C2SC(=O)NC2=O)cc1 (centres undefined) |  |  |  |  | EC50 [1]: Not Active; EC50 ([4]; cos-1): Not Active; EC50 [3]: Not Active; EC50 ([7]; cos-1): Not Active
4 | CC[C@@](C)(Cc1ccc(OCCCOc2ccc3c(C)cc(O)nc3c2)cc1)C(=O)O | 6090 | Not Active |  |  | IC50 [3]: Not Active
5 | CC[C@@](C)(Oc1ccc(OCCCOc2ccc3c(C(F)(F)F)cc(=O)oc3c2Cl)cc1)C(=O)O | 157 | Not Active |  | 3270 | 
6 | CC(C)(Oc1ccc(OCCCCOc2ccc(Oc3ccc(F)cc3)cc2Cl)cc1)C(=O)O |  |  | 35 |  | EC50 ([1]; read-out: EC50): 66 nM; EC50 ([3]; read-out: EC50): 545 nM; EC50 ([7]; read-out: EC50): 284 nM
7 | CCCc1cc(Oc2ccc(F)cc2)ccc1OCCCOc1ccc(OC(C)(C)C(=O)O)cc1 |  |  | 51 |  | EC50 ([1]; read-out: EC50): 110 nM; EC50 ([3]; read-out: EC50): 106 nM; EC50 ([7]; read-out: EC50): 55 nM
8 | CC(C)OC(=O)C(C)(C)Oc1ccc(C(=O)c2ccc(Cl)cc2)cc1 [FENOFIBRATE] |  |  |  |  | Activity [8]: -31%; Activity [9]: -18%; Activity [10]: -30%
9 | CC[C@@](C)(Cc1ccc(OCCCOc2ccc3c(C(F)(F)F)cc(=O)oc3c2C)cc1)C(=O)O | 49 | Not Active | 10 | 134 | 
10 | CC[C@@](C)(Cc1ccc(OCCCOc2ccccc2Cl)cc1)C(=O)O | 42 |  | 54.1 | 4630 | 
11 | CC[C@@](C)(Cc1ccc(OCCCOc2ccc(CC(F)(F)F)cc2Cl)cc1)C(=O)O | < 1 |  | < 1 | > 70000 | IC50 ([2]; read-out: IC50): > 6000 nM; IC50 [11]: < 50 nM; EC50 ([6]; cos-1): Not Active
12 | CC(C)(Oc1ccccc1OCCCOc1ccc(Oc2ccc(F)cc2)cc1Cl)C(=O)O |  |  |  |  | EC50 [1]: Not Active; EC50 [2]: Not Active; EC50 [3]: Not Active

Further lines, with some results ahead:

Row | IC50 [1] [nM] | IC50 [2] | EC50 ([4]; read-out: EC50) [nM] | IC50 ([3]; read-out: IC50) [nM] | SMILES | also measured
13 | 130 | Not Active | 454 | 1130 | CCCC(Cc1ccc(OCCCOc2ccc(Oc3ccc(F)cc3)cc2Cl)cc1)C(=O)O (centres undefined) | 
14 | 101 | Not Active | 20 | 2410 | CC[C@@](C)(Oc1ccc(OCCCOc2ccc(Oc3ccc(F)cc3)cc2Cl)cc1)C(=O)O | EC50 ([6]; read-out: EC50): > 3000 nM
15 |  |  | 21 |  | CC(C)(Oc1cccc(OCCCOc2ccc(Oc3ccc(F)cc3)cc2Cl)c1)C(=O)O | EC50 ([1]; read-out: EC50): 36 nM; EC50 [2]: Not Active
16 | 262 | Not Active |  | 1340 | O=C(O)C(Cc1ccc(OCCCOc2ccc(Oc3ccc(F)cc3)cc2Cl)cc1)c1ccccc1 (centres undefined) | 
17 | 675 |  |  | > 50 | O=C(O)CCc1ccc(OCCCOc2ccc(Oc3ccc(F)cc3)cc2Cl)cc1 | 
18 | 116 | Not Active | 15 | 1350 | O=C(O)C(Cc1ccc(OCCCOc2ccc(Oc3ccc(F)cc3)cc2Cl)cc1)C1CCC1 (centres undefined) | EC50 ([6]; cos-1): Not Active
19 | 5 |  | 2.5 |  | CCC(C)(Oc1ccc(OCCCOc2ccc(Oc3ccc(F)cc3)cc2Cl)cc1)C(=O)O (centres undefined) | IC50 ([2]; read-out: IC50): 1240 nM; IC50 [3]: Not Active; EC50 ([6]; cos-1): Not Active
20 | 22 | Not Active | 2.7 |  | CCC(CC)(Oc1ccc(OCCCOc2ccc(Oc3ccc(F)cc3)cc2Cl)cc1)C(=O)O | IC50 [3]: Not Active; EC50 ([6]; cos-1): Not Active
21 | 208 | Not Active |  | 4070 | CC(Cc1ccc(OCCCOc2ccc(Oc3ccc(F)cc3)cc2Cl)cc1)C(=O)O (centres undefined) | 
22 | 30 |  | 20 | 2390 | CC(C)(Oc1ccc(OCCCOc2ccc(Oc3ccc(F)cc3)cc2Cl)cc1)C(=O)O | EC50 ([7]; read-out: EC50): > 3000 nM
23 | 156 | Not Active |  | 1170 | CCC(Cc1ccc(OCCCOc2ccc(Oc3ccc(F)cc3)cc2Cl)cc1)C(=O)O (centres undefined) | 
24 |  |  | 62 |  | CC(C)(Oc1ccc(OCCOc2ccc(Oc3ccc(F)cc3)cc2Cl)cc1)C(=O)O | EC50 ([1]; read-out: EC50): 87 nM; EC50 [2]: Not Active; EC50 [3]: Not Active; EC50 ([6]; cos-1): Not Active; EC50 ([7]; cos-1): Not Active
25 | 6 | Not Active | 3 | 1090 | CC[C@](C)(Oc1ccc(OCCCOc2ccc(Oc3ccc(F)cc3)cc2Cl)cc1)C(=O)O | EC50 ([6]; cos-1): Not Active
